# Assay outcomes as filed in PubChem.
# The list is not random: actives were taken first. Their share in the collection is about 0.55%.
# OXTR agonist: human OXTR agonists, primary screen, fluorescence, CHO-OTR cells, Fluo-8 calcium; Oxytocin receptor (Homo sapiens), P30559; Fluo-8 calcium fluorescence; normalized: DMSO 0%, oxytocin 100%; activation, % at 3 µM; hit rate 0.32% among 320,000; AID 2435, 2010;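 active = activation above the mean of all tested compounds plus 3 SD, cutoff set per screening run, cut at about 20% in these data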;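 also: peak over basal fluorescence ratio from a 100 s FLIPR kinetic read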
# TRPML3 ag: human TRPML3 channel agonists, primary screen, cell-based, HEK293 TRPML3-YFP, Fluo-8 calcium fluorescence, 3 µM; 100% = the carbachol control signal; activation, % at 3 µM; hit rate 0.29% among 220,000; AID 1448, 2008;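 active = activation above its plate's cutoff, the mean activation of the plate's test wells plus 3 SD, cut at about 12% in these data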
# Target sequence (Q8TDD5 whole entry, looked up): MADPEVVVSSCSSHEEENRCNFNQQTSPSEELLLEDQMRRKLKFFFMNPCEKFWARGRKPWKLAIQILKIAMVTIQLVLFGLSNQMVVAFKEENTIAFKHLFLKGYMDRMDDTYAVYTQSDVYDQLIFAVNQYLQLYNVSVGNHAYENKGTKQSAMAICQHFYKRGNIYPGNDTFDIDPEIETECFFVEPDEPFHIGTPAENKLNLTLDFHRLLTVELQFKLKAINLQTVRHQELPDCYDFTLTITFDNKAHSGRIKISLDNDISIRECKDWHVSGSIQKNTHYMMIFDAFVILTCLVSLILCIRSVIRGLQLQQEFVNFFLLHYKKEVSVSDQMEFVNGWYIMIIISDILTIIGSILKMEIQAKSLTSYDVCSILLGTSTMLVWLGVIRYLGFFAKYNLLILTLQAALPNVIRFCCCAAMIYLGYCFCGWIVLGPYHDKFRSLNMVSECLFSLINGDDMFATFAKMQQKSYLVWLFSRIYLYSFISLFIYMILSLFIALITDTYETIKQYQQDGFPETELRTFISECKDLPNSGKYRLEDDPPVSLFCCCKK
#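 system = HEK293 cells stably carrying human TRPML3-YFP | doses = one concentration, 3 µM nominal, 0.3% DMSO | timing = dye loading 1 h 37 °C then 30 min ambient, 125 s read | detection = Fluo-8 calcium dye fluorescence, ex 470-495, em 515-575 nm | benchmarks = high control carbachol 87 µM, low control DMSO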
# TRPN1 ag: zebrafish TRPN1 channel agonists, primary screen, cell-based, HEK293, calcium fluorescence; transient receptor potential cation channel N1 (TRPN1/NompC), Danio rerio; HEK293 zebrafish TRPN1-YFP, Fluo-8 calcium fluorescence; 100% = response to 87 µM carbachol; activation, % at 3 µM; hit rate 0.18% among 220,000;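 active = activation above its plate's cutoff, the mean activation of test wells on that plate plus 3 SD, cut at about 19% in these data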
#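 Material – zebrafish TRPN1-YFP in HEK293 cells · Doses – 3 µM single point · Schedule – dye 1 h 37 °C plus 30 min RT · Signal – Fluo-8 calcium fluorescence, excitation 470-495 nm, emission 515-575 nm · Read-out – % activation versus carbachol response · Control set – carbachol high, DMSO low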
# V1R ag counter: agonists of human V1a receptor, primary screen, counter-screen for OXTR agonist project, fluorescence, CHO-V1R cells | Fluo-8 calcium fluorescence, agonist mode; 0% DMSO, 100% 3 nM vasopressin | activation, % at 3 µM | Vasopressin V1a receptor (Homo sapiens), P37288 | AID 2797, 2010 | hit rate 0.25% among 320,000;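 active = activation above the mean activation of all tested compounds plus 3 SD, per screening run, cut at about 20% in these data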;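 also: signal is peak over basal fluorescence ratio across a 100 second FLIPR read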
# OXTR potentiate: human OXTR potentiators, primary screen, fluorescence, CHO-OTR cells, Fluo-8 calcium; Fluo-8 calcium fluorescence, potentiator mode; 0% = oxytocin EC15, 100% = EC100; activation, % at 3 µM; hit rate 0.061% among 320,000; AID 2445, 2010;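 active = activation above that plate's cutoff, the mean activation of tested compounds plus 3 SD, cut at about 6.6% in these data, passing the limit was not always enough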
#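 System: human OTR in CHO cells / Also added: sub-maximal oxytocin, roughly EC15 / Control set: EC15 oxytocin low, 75 nM oxytocin high / Schedule: 6 min compound pre-incubation at room temperature, 100 s kinetic read / Compound: single-point 3.0 µM / Replication: singlicate / Technique: Fluo-8 calcium dye fluorescence / Read-out basis: % activation of max/min ratio relative to oxytocin controls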
# V1aR agonist cf: V1a receptor agonists, calcium signal, confirmation, Fluo-8 calcium fluorescence, CHO-V1R cells | shares compounds with V1R ag counter | agonist | activation, % at 3 µM | hit rate 20% among 180;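 active = average activation exceeds primary screen hit cutoff, cut at about 21% in these data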;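 also: peak over basal fluorescence ratio during a 100 s FLIPR read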
# OXTR ag counter: human OXTR agonists, counter-screen for V1R agonist project, fluorescence, CHO-OTR cells, triplicate; shares compounds with V1R ag counter; Fluo-8 calcium fluorescence; activation, % at 3 µM; hit rate 10% among 180; AID 434969, 2010;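 active = mean activation over three repeats above the cutoff from the earlier oxytocin receptor agonist screen, cut at about 20% in these data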;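 also: peak over minimum fluorescence ratio within a 100 second FLIPR read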
# Hits are given with their value; – = inactive; · = no result shown.
SMILES,OXTR agonist,TRPML3 ag,TRPN1 ag,V1R ag counter,OXTR potentiate,V1aR agonist cf,OXTR ag counter
CNC(C(=O)c1ccccc1)C(OC)c1ccc(C)cc1 (configuration not stated),–,–,–,–,–,·,·
CN(C)c1ccc(/C=C/[N+](=O)[O-])cc1,–,–,–,29.4,–,37.9,24.1
CN(C)CC1CSCCC1(O)c1ccccc1 (configuration not stated),–,–,–,–,–,·,·
CC1(C)OC(c2ccccc2)=C/C(=C/C=C2C(=O)NC(=O)NC2=O)O1,–,24.2,46.2,21.9,–,37.3,25.5
CN1CCN(c2ccc(S(C)(=O)=O)cc2[N+](=O)[O-])CC1,–,–,–,–,–,·,·
CN1CCN(c2ccc([N+](=O)[O-])c3no[n+]([O-])c23)CC1,–,–,–,27.5,–,–,–
